Measured values reported in ChEMBL document CHEMBL1153560, “In vitro activities of doripenem and six comparator drugs against 423 aerobic and anaerobic bacterial isolates from infected diabetic foot wounds” (2008).
Converted amounts (≈) assume the structure as drawn.

Key:
Type in all cases: functional
Escherichia coli [1] = test: Antibacterial activity against Escherichia coli isolated from patient with diabetic foot infection assessed as percent resistant isolates after 18 to 24 hrs by broth microdilution method
Summary of the method: (§1)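 Aerobes subcultured on Trypticase soy blood agar, then broth microdilution in cation-adjusted Mueller-Hinton broth. Trays prepared in-house with twofold dilutions and stored at −70°C. Overnight colonies suspended to about 5 × 10^5 CFU/ml final. Read after 18 to 24 h at 37°C. QC strains included S. aureus ATCC 29213 and E. coli ATCC 25922.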

Proteus vulgaris [2] = test: Antibacterial activity against Proteus vulgaris isolated from patient with diabetic foot infection assessed as percent resistant isolates after 18 to 24 hrs by broth microdilution method; summary of the method: as §1
Providencia rettgeri [3] = test: Antibacterial activity against Proteus rettgeri isolated from patient with diabetic foot infection assessed as percent resistant isolates after 18 to 24 hrs by broth microdilution method; summary of the method: as §1
[4] = test system: Staphylococcus haemolyticus; test: Antibacterial activity against Staphylococcus haemolyticus isolated from patient with diabetic foot infection after 18 to 24 hrs by broth microdilution method
[5] = test system: Staphylococcus lugdunensis; test: Antibacterial activity against Staphylococcus lugdunensis isolated from patient with diabetic foot infection after 18 to 24 hrs by broth microdilution method
Summary of the method: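 Subcultured on Trypticase soy blood agar, then broth microdilution in cation-adjusted Mueller-Hinton broth. Trays were made in-house with serial twofold drug dilutions and stored at −70°C. Inoculum was colonies from overnight growth, final approximately 5 × 10^5 CFU/ml. MIC was read after 18 to 24 h at 37°C. QC strains: S. aureus ATCC 29213 and E. coli ATCC 25922.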

Streptococcus agalactiae = test: Antibacterial activity against Streptococcus agalactiae isolated from patient with diabetic foot infection after 18 to 24 hrs by broth microdilution method
Summary of the method: (§2)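 Streptococcal isolates were subcultured on Trypticase soy blood agar. Broth microdilution used cation-adjusted Mueller-Hinton broth with lysed horse blood, in in-house trays of serial twofold drug dilutions stored at −70°C. Overnight colonies were suspended to a final inoculum of approximately 5 × 10^5 CFU/ml. MIC was read after 18 to 24 h incubation at 37°C.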

[6] = test system: Streptococcus dysgalactiae subsp. equisimilis; test: Antibacterial activity against Streptococcus dysgalactiae subsp. equisimilis isolated from patient with diabetic foot infection after 18 to 24 hrs by broth microdilution method; summary of the method: as §2
Streptococcus pyogenes = test: Antibacterial activity against Streptococcus pyogenes isolated from patient with diabetic foot infection after 18 to 24 hrs by broth microdilution method; summary of the method: as §2
Staphylococcus aureus [7] = test: Antibacterial activity against methicillin-resistant Staphylococcus aureus isolated from patient with diabetic foot infection assessed as percent resistant isolates after 18 to 24 hrs by broth microdilution method
Summary of the method: (§3)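 Isolates grown on Trypticase soy blood agar, then tested by broth microdilution in unsupplemented cation-adjusted Mueller-Hinton broth. In-house trays held serial twofold drug dilutions and were stored at −70°C. Overnight colonies were suspended to a final inoculum near 5 × 10^5 CFU/ml, and trays read after 18–24 h at 37°C. QC strains: S. aureus ATCC 29213, E. coli ATCC 25922.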

Staphylococcus aureus [8] = test: Antibacterial activity against methicillin-sensitive Staphylococcus aureus isolated from patient with diabetic foot infection assessed as percent resistant isolates after 18 to 24 hrs by broth microdilution method; summary of the method: as §3
[9] = test system: Streptococcus dysgalactiae subsp. equisimilis; test: Antibacterial activity against Streptococcus dysgalactiae subsp. equisimilis isolated from patient with diabetic foot infection assessed as percent resistant isolates after 18 to 24 hrs by broth microdilution method
Summary of the method: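 Streptococci subcultured on Trypticase soy blood agar and tested by broth microdilution in cation-adjusted Mueller-Hinton broth with lysed horse blood. In-house twofold dilution trays stored at −70°C. About 5 × 10^5 CFU/ml final inoculum from overnight colonies. Read after 18 to 24 h at 37°C.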

Escherichia coli [10] = test: Antibacterial activity against Escherichia coli isolated from patient with diabetic foot infection after 18 to 24 hrs by broth microdilution method
Summary of the method: (§4)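 Isolates were subcultured on Trypticase soy blood agar and tested by broth microdilution in cation-adjusted Mueller-Hinton broth. In-house trays of twofold drug dilutions were stored at −70°C. Overnight colonies gave a final inoculum of about 5 × 10^5 CFU/ml. Plates were read after 18 to 24 h at 37°C.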

Enterobacter cloacae = test: Antibacterial activity against Enterobacter cloacae isolated from patient with diabetic foot infection after 18 to 24 hrs by broth microdilution method; summary of the method: as §4
Proteus vulgaris [11] = test: Antibacterial activity against Proteus vulgaris isolated from patient with diabetic foot infection after 18 to 24 hrs by broth microdilution method; summary of the method: as §4
Providencia rettgeri [12] = test: Antibacterial activity against Proteus rettgeri isolated from patient with diabetic foot infection after 18 to 24 hrs by broth microdilution method; summary of the method: as §4
Pseudomonas aeruginosa [13] = test: Antibacterial activity against Pseudomonas aeruginosa isolated from patient with diabetic foot infection after 18 to 24 hrs by broth microdilution method; summary of the method: as §4
[14] = test system: Corynebacterium aurimucosum; test: Antibacterial activity against Corynebacterium aurimucosum isolated from patient with diabetic foot infection after 48 hrs by broth microdilution method
Summary of the method: (§5)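 Isolates were subcultured on Trypticase soy blood agar. Broth microdilution used cation-adjusted Mueller-Hinton broth with lysed horse blood, in-house trays of twofold drug dilutions stored at −70°C. Colonies from overnight growth gave a final inoculum of about 5 × 10^5 CFU/ml. Trays were read after 18 to 24 h at 37°C, up to 48 h for some strains.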

Corynebacterium jeikeium [15] = test: Antibacterial activity against Corynebacterium jeikeium isolated from patient with diabetic foot infection after 48 hrs by broth microdilution method; summary of the method: as §5
Corynebacterium simulans [16] = test: Antibacterial activity against Corynebacterium simulans isolated from patient with diabetic foot infection after 48 hrs by broth microdilution method; summary of the method: as §5
Pseudomonas aeruginosa [17] = test: Antibacterial activity against Pseudomonas aeruginosa isolated from patient with diabetic foot infection assessed as percent resistant isolates after 18 to 24 hrs by broth microdilution method; summary of the method: as §1
[18] = test system: Corynebacterium aurimucosum; test: Antibacterial activity against Corynebacterium aurimucosum isolated from patient with diabetic foot infection assessed as percent resistant isolates after 48 hrs by broth microdilution method
Summary of the method: (§6)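 Isolates subcultured on Trypticase soy blood agar. Broth microdilution in cation-adjusted Mueller-Hinton broth with lysed horse blood, using in-house twofold dilution trays stored at −70°C. Inoculum from overnight colonies at about 5 × 10^5 CFU/ml final. Read after 18 to 24 h at 37°C, up to 48 h for some Corynebacterium strains.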

Corynebacterium jeikeium [19] = test: Antibacterial activity against Corynebacterium jeikeium isolated from patient with diabetic foot infection assessed as percent resistant isolates after 48 hrs by broth microdilution method; summary of the method: as §6
[20] = test system: Corynebacterium minutissimum; test: Antibacterial activity against Corynebacterium minutissimum isolated from patient with diabetic foot infection assessed as percent resistant isolates after 48 hrs by broth microdilution method; summary of the method: as §6
Corynebacterium accolens = test: Antibacterial activity against Corynebacterium accolens isolated from patient with diabetic foot infection assessed as percent resistant isolates after 48 hrs by broth microdilution method; summary of the method: as §6
Corynebacterium simulans [21] = test: Antibacterial activity against Corynebacterium simulans isolated from patient with diabetic foot infection assessed as percent resistant isolates after 48 hrs by broth microdilution method; summary of the method: as §6
Corynebacterium xerosis = test: Antibacterial activity against Corynebacterium xerosis isolated from patient with diabetic foot infection assessed as percent resistant isolates after 48 hrs by broth microdilution method; summary of the method: as §6

SMILES | Activity (Escherichia coli [1]) [%] | Activity (Proteus vulgaris [2]) [%] | Activity (Providencia rettgeri [3]) [%] | MIC50 [4] [µg/mL] | MIC90 [4] [µg/mL] | MIC50 [5] [µg/mL] | MIC90 [5] [µg/mL] | MIC50 (Streptococcus agalactiae) [µg/mL] | MIC90 (Streptococcus agalactiae) [µg/mL] | MIC50 [6] [µg/mL] | MIC90 [6] [µg/mL] | MIC50 (Streptococcus pyogenes) [µg/mL] | MIC90 (Streptococcus pyogenes) [µg/mL] | Activity (Staphylococcus aureus [7]) [%] | Activity (Staphylococcus aureus [8]) [%] | Activity [9] [%] | MIC50 (Escherichia coli [10]) [µg/mL] | MIC90 (Escherichia coli [10]) [µg/mL] | MIC50 (Enterobacter cloacae) [µg/mL] | MIC90 (Enterobacter cloacae) [µg/mL] | other results
C[C@@H](O)[C@H]1C(=O)N2C(C(=O)O)=C(S[C@@H]3CN[C@H](C(=O)Nc4cccc(C(=O)O)c4)C3)[C@H](C)[C@H]12 [ERTAPENEM] | 0 | 0 | 0 | 4 (≈ 8.41 µM) | > 32 | 0.5 (≈ 1.05 µM) | 1 (≈ 2.1 µM) | 0.06 (≈ 0.126 µM) | 0.06 (≈ 0.126 µM) | ≤ 0.015 | ≤ 0.015 | ≤ 0.015 | ≤ 0.015 | 100 | 0 | 0 | ≤ 0.015 | 0.06 (≈ 0.126 µM) | 0.06 (≈ 0.126 µM) | 0.5 (≈ 1.05 µM) | MIC50 (Proteus vulgaris [11]): ≤ 0.015 µg/mL; MIC90 (Proteus vulgaris [11]): 0.25 µg/mL (≈ 0.526 µM); MIC50 (Providencia rettgeri [12]): ≤ 0.015 µg/mL; MIC90 (Providencia rettgeri [12]): 0.25 µg/mL (≈ 0.526 µM); MIC50 (Pseudomonas aeruginosa [13]): 8 µg/mL (≈ 16.8 µM); MIC90 (Pseudomonas aeruginosa [13]): 32 µg/mL (≈ 67.3 µM); MIC50 [14]: 1 µg/mL (≈ 2.1 µM); MIC90 [14]: 32 µg/mL (≈ 67.3 µM); MIC50 (Corynebacterium jeikeium [15]): 1 µg/mL (≈ 2.1 µM); MIC90 (Corynebacterium jeikeium [15]): 32 µg/mL (≈ 67.3 µM); MIC50 (Corynebacterium simulans [16]): 0.5 µg/mL (≈ 1.05 µM); MIC90 (Corynebacterium simulans [16]): 1 µg/mL (≈ 2.1 µM)
C[C@@H](O)[C@H]1C(=O)N2C(C(=O)O)=C(SCCNC=N)C[C@H]12 [IMIPENEM ANHYDROUS] | 0 | 0 | 0 | 0.06 (≈ 0.2 µM) | 16 (≈ 53.4 µM) | 0.03 (≈ 0.1 µM) | 0.06 (≈ 0.2 µM) | ≤ 0.015 | ≤ 0.015 | ≤ 0.015 | ≤ 0.015 | ≤ 0.015 | ≤ 0.015 | 100 | 0 | 0 | 0.125 (≈ 0.418 µM) | 0.25 (≈ 0.835 µM) | 1 (≈ 3.34 µM) | 2 (≈ 6.68 µM) | Activity (Pseudomonas aeruginosa [17]): 13%; Activity [18]: 30%; Activity (Corynebacterium jeikeium [19]): 30%; Activity [20]: 30%; Activity (Corynebacterium accolens): 0%; Activity (Corynebacterium simulans [21]): 0%; Activity (Corynebacterium xerosis): 0%; MIC50 (Proteus vulgaris [11]): 0.5 µg/mL (≈ 1.67 µM); MIC90 (Proteus vulgaris [11]): 4 µg/mL (≈ 13.4 µM); MIC50 (Providencia rettgeri [12]): 0.5 µg/mL (≈ 1.67 µM); MIC90 (Providencia rettgeri [12]): 4 µg/mL (≈ 13.4 µM); MIC50 (Pseudomonas aeruginosa [13]): 2 µg/mL (≈ 6.68 µM); MIC90 (Pseudomonas aeruginosa [13]): 8 µg/mL (≈ 26.7 µM); MIC50 [14]: 0.25 µg/mL (≈ 0.835 µM); MIC90 [14]: 32 µg/mL (≈ 107 µM); MIC50 (Corynebacterium jeikeium [15]): 0.25 µg/mL (≈ 0.835 µM); MIC90 (Corynebacterium jeikeium [15]): 32 µg/mL (≈ 107 µM); MIC50 (Corynebacterium simulans [16]): 0.03 µg/mL (≈ 0.1 µM); MIC90 (Corynebacterium simulans [16]): 0.125 µg/mL (≈ 0.418 µM)
C[C@@H](O)[C@H]1C(=O)N2C(C(=O)O)=C(S[C@@H]3CN[C@H](C(=O)N(C)C)C3)[C@H](C)[C@H]12 [MEROPENEM] | 0 | 0 | 0 | 1 (≈ 2.61 µM) | 32 (≈ 83.4 µM) | 0.25 (≈ 0.652 µM) | 0.5 (≈ 1.3 µM) | 0.06 (≈ 0.156 µM) | 0.06 (≈ 0.156 µM) | ≤ 0.015 | ≤ 0.015 | ≤ 0.015 | ≤ 0.015 | 100 | 0 | 0 | 0.03 (≈ 0.0782 µM) | 0.03 (≈ 0.0782 µM) | 0.06 (≈ 0.156 µM) | 0.5 (≈ 1.3 µM) | Activity (Pseudomonas aeruginosa [17]): 7%; Activity [18]: 20%; Activity (Corynebacterium jeikeium [19]): 20%; Activity [20]: 20%; Activity (Corynebacterium accolens): 0%; Activity (Corynebacterium simulans [21]): 0%; Activity (Corynebacterium xerosis): 0%; MIC50 (Proteus vulgaris [11]): 0.06 µg/mL (≈ 0.156 µM); MIC90 (Proteus vulgaris [11]): 0.125 µg/mL (≈ 0.326 µM); MIC50 (Providencia rettgeri [12]): 0.06 µg/mL (≈ 0.156 µM); MIC90 (Providencia rettgeri [12]): 0.125 µg/mL (≈ 0.326 µM); MIC50 (Pseudomonas aeruginosa [13]): 0.5 µg/mL (≈ 1.3 µM); MIC90 (Pseudomonas aeruginosa [13]): 4 µg/mL (≈ 10.4 µM); MIC50 [14]: 1 µg/mL (≈ 2.61 µM); MIC90 [14]: 16 µg/mL (≈ 41.7 µM); MIC50 (Corynebacterium jeikeium [15]): 1 µg/mL (≈ 2.61 µM); MIC90 (Corynebacterium jeikeium [15]): 16 µg/mL (≈ 41.7 µM); MIC50 (Corynebacterium simulans [16]): 0.125 µg/mL (≈ 0.326 µM); MIC90 (Corynebacterium simulans [16]): 0.25 µg/mL (≈ 0.652 µM)
